Test results as given in ChEMBL document CHEMBL3352487, “Synthesis, antibacterial activity, and biological evaluation of formyl hydroxyamino derivatives as novel potent peptide deformylase inhibitors against drug-resistant bacteria” (Eur J Med Chem, 2014).
In brackets after ≈: the same amount, converted by molar mass.

Experiments:
[1] = Drug recovery in CD1 mouse plasma at 2 uM by equilibrium dialysis; type: ADME, cell-free; conditions: read-out: Drug recovery
Summary of the method: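 Pooled CD-1 mouse plasma spiked to 2 µM final, equilibrium dialysis in triplicate against 100 mM PBS pH 7.4, 4 h at 37 °C with rotation; matrix-matched samples acetonitrile-precipitated, LC-MS/MS with internal standards. Unbound = free/total ×100; recovery = (free+total)/pre-dialysis ×100.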

Staphylococcus aureus [2] = test: Antimicrobial activity against Staphylococcus aureus isolate Smith ATCC 13709 after 24 hrs by broth microdilution method; type: functional; conditions: isolate Smith ATCC 13709, 24 h
Summary of the method: (§1)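 Broth microdilution following NCCLS M7-A4, using ATCC strains and clinical isolates from a provincial hospital.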

Staphylococcus aureus [3] = test: Antimicrobial activity against Staphylococcus aureus isolate NEQAS 4026 after 24 hrs by broth microdilution method; type: functional; conditions: isolate NEQAS 4026, 24 h
Summary of the method: (§2)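 Broth microdilution following NCCLS M7-A4; ATCC strains and clinical isolates from a provincial hospital.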

Staphylococcus aureus [4] = test: Antimicrobial activity against Staphylococcus aureus isolate 929035 after 24 hrs by broth microdilution method; type: functional; conditions: isolate 929035, 24 h; summary of the method: as §2
Staphylococcus aureus [5] = test: Antimicrobial activity against Staphylococcus aureus isolate 934387 after 24 hrs by broth microdilution method; type: functional; conditions: isolate 934387, 24 h; summary of the method: as §1

CCCC[C@H](CN(O)C=O)C(=O)N1CC=C[C@H]1C(=O)Nc1ccc(F)c[n+]1[O-]
recovery at 2 µM [1]: 91.2%
MIC (Staphylococcus aureus [2]): 0.25 µg/mL (≈ 0.634 µM)
MIC (Staphylococcus aureus [3]): 1 µg/mL (≈ 2.54 µM)
MIC (Staphylococcus aureus [4]): 1 µg/mL (≈ 2.54 µM)
MIC (Staphylococcus aureus [5]): 0.5 µg/mL (≈ 1.27 µM)
